Measurements reported in ChEMBL document CHEMBL4321838, “Drug Design Targeting T-Cell Factor-Driven Epithelial-Mesenchymal Transition as a Therapeutic Strategy for Colorectal Cancer” (J Med Chem, 2019).

Columns and labels:
[1] = Metabolic stability in CD-1 mouse inactive microsomes incubated for 1 hr by LC-MS/MS analysis; assay type: ADME, Microsome
[2] = Drug metabolism in CD-1 mouse active microsomes assessed as metabolite formation at rate of biphasic kinetics by LC-MS/MS analysis; assay type: ADME, Microsome
[3] = Drug metabolism in CD-1 mouse active microsomes assessed as metabolite formation at rate of first-order kinetics by LC-MS/MS analysis; assay type: ADME, Microsome
[4] = target: DNA topoisomerase 2-alpha (Homo sapiens, UniProt P11388); test: Inhibition of human topoisomerase 2alpha mediated decatenation at 30 uM using kDNA as susbtrate preincubated for 20 mins followed by substrate and ATP addition and measured after 1 hr by ethidium bromide staining based gel electrophoresis method relative to control
In short: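 Human TOP2A (3 U) preincubated 20 min at 37 °C with compound at 30 μM in 1.2% DMSO. Reaction started with 2 mM ATP and 35 ng kDNA and run 1 h at 37 °C. Products resolved on 0.8% agarose in TBE with 0.2 μg/mL ethidium bromide; decatenated bands compared with vehicle.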

[5] = compound: COc1cc(NC(C)=O)c(O)c2nccc(-c3ccccc3NC(=O)c3ccccc3)c12; test: Competitive inhibition of human topoisomerase 2alpha ATPase activity assessed as Km for ATP hydrolysis with DNA relaxation at 5 uM using supercoiled plasmid DNA as susbtrate after 1 hr by malachite green assay/Michelis-Menten kinetics analysis (reference value: 317.8 to 350.1 microM)
[6] = compound: Cn1ccc2c(c1=O)C(=O)c1nccc3c1c-2nc1ccccc13; test: Competitive inhibition of human topoisomerase 2alpha ATPase activity assessed as Vmax for ATP hydrolysis with DNA relaxation at 20 uM using supercoiled plasmid DNA as susbtrate after 1 hr by malachite green assay/Michelis-Menten kinetics analysis (reference value: 0.652 to 0.6529 pmol/s)
[7] = compound: Cn1ccc2c(c1=O)C(=O)c1nccc3c1c-2nc1ccccc13; test: (§1) Competitive inhibition of human topoisomerase 2alpha ATPase activity assessed as Vmax for ATP hydrolysis with DNA relaxation at 10 uM using supercoiled plasmid DNA as susbtrate after 1 hr by malachite green assay/Michelis-Menten kinetics analysis (reference value: 0.652 to 0.6529 pmol/s)
[8] = compound: COc1cc(NC(C)=O)c(O)c2nccc(-c3ccccc3NC(=O)c3ccccc3)c12; test: as §1
[9] = compound: COc1cc(NC(C)=O)c(O)c2nccc(-c3ccccc3NC(=O)c3ccccc3)c12; test: Competitive inhibition of human topoisomerase 2alpha ATPase activity assessed as Vmax for ATP hydrolysis with DNA relaxation at 5 uM using supercoiled plasmid DNA as susbtrate after 1 hr by malachite green assay/Michelis-Menten kinetics analysis (reference value: 0.652 to 0.6529 pmol/s)
[10] = compound: Cn1ccc2c(c1=O)C(=O)c1nccc3c1c-2nc1ccccc13; test: (§2) Competitive inhibition of human topoisomerase 2alpha ATPase activity assessed as Km for ATP hydrolysis with DNA relaxation at 10 uM using supercoiled plasmid DNA as susbtrate after 1 hr by malachite green assay/Michelis-Menten kinetics analysis (reference value: 317.8 to 350.1 microM)
[11] = compound: COc1cc(NC(C)=O)c(O)c2nccc(-c3ccccc3NC(=O)c3ccccc3)c12; test: as §2
[12] = compound: Cn1ccc2c(c1=O)C(=O)c1nccc3c1c-2nc1ccccc13; test: Competitive inhibition of human topoisomerase 2alpha ATPase activity assessed as Km for ATP hydrolysis with DNA relaxation at 20 uM using supercoiled plasmid DNA as susbtrate after 1 hr by malachite green assay/Michelis-Menten kinetics analysis (reference value: 317.8 to 350.1 microM)

| Stability [1] | Drug metabolism [2] | Drug metabolism [3] | inhibition [4] [%] | Molecule | Km [5] [µM] | Vmax [6] [pmol/s] | Vmax [7] [pmol/s] | Vmax [8] [pmol/s] | Vmax [9] [pmol/s] | Km [10] [µM] | Km [11] [µM] | Km [12] [µM] |
| --- | --- | --- | --- | --- | --- | --- | --- | --- | --- | --- | --- | --- |
| Stable | Metabolite_Detected | Metabolite_Notdetected | 25 | CC(=O)Nc1ccc2c(-c3ccccc3)ccnc2c1O |  |  |  |  |  |  |  |  |
|  |  |  |  | DNA topoisomerase 2-alpha (Homo sapiens), P11388 (protein) MEVSPLQPVNENMQVNKIKKNEDAKKRLSVERIYQKKTQLEHILLRPDTYIGSVELVTQQMWVYDEDVGINYREVTFVPGLYKIFDEILVNAADNKQRDPKMSCIRVTIDPENNLISIWNNGKGIPVVEHKVEKMYVPALIFGQLLTSSNYDDDEKKVTGGRNGYGAKLCNIFSTKFTVETASREYKKMFKQTWMDNMGRAGEMELKPFNGEDYTCITFQPDLSKFKMQSLDKDIVALMVRRAYDIAGSTKDVKVFLNGNKLPVKGFRSYVDMYLKDKLDETGNSLKVIHEQVNHRWEVCLTMSEKGFQQISFVNSIATSKGGRHVDYVADQIVTKLVDVVKKKNKGGVAVKAHQVKNHMWIFVNALIENPTFDSQTKENMTLQPKSFGSTCQLSEKFIKAAIGCGIVESILNWVKFKAQVQLNKKCSAVKHNRIKGIPKLDDANDAGGRNSTECTLILTEGDSAKTLAVSGLGVVGRDKYGVFPLRGKILNVREASHKQIMENAEINNIIKIVGLQYKKNYEDEDSLKTLRYGKIMIMTDQDQDGSHIKGLLINFIHHNWPSLLRHRFLEEFITPIVKVSKNKQEMAFYSLPEFEEWKSSTPNHKKWKVKYYKGLGTSTSKEAKEYFADMKRHRIQFKYSGPEDDAAISLAFSKKQIDDRKEWLTNFMEDRRQRKLLGLPEDYLYGQTTTYLTYNDFINKELILFSNSDNERSIPSMVDGLKPGQRKVLFTCFKRNDKREVKVAQLAGSVAEMSSYHHGEMSLMMTIINLAQNFVGSNNLNLLQPIGQFGTRLHGGKDSASPRYIFTMLSSLARLLFPPKDDHTLKFLYDDNQRVEPEWYIPIIPMVLINGAEGIGTGWSCKIPNFDVREIVNNIRRLMDGEEPLPMLPSYKNFKGTIEELAPNQYVISGEVAILNSTTIEISELPVRTWTQTYKEQVLEPMLNGTEKTPPLITDYREYHTDTTVKFVVKMTEEKLAEAERVGLHKVFKLQTSLTCNSMVLFDHVGCLKKYDTVLDILRDFFELRLKYYGLRKEWLLGMLGAESAKLNNQARFILEKIDGKIIIENKPKKELIKVLIQRGYDSDPVKAWKEAQQKVPDEEENEESDNEKETEKSDSVTDSGPTFNYLLDMPLWYLTKEKKDELCRLRNEKEQELDTLKRKSPSDLWKEDLATFIEELEAVEAKEKQDEQVGLPGKGGKAKGKKTQMAEVLPSPRGQRVIPRITIEMKAEAEKKNKKKIKNENTEGSPQEDGVELEGLKQRLEKKQKREPGTKTKKQTTLAFKPIKKGKKRNPWSDSESDRSSDESNFDVPPRETEPRRAATKTKFTMDLDSDEDFSDFDEKTDDEDFVPSDASPPKTKTSPKLSNKELKPQKSVVSDLEADDVKGSVPLSSSPPATHFPDETEITNPVPKKNVTVKKTAAKSQSSTSTTGAKKRAAPKGTKRDPALNSGVSQKPDPAKTKNRRKRKPSTSDDSDSNFEKIVSKAVTSKKSKGESDDFHMDFDSAVAPRAKSVRAKKPIKYLEESDEDDLF | 380 | 0.65 | 0.657 | 0.646 | 0.65 | 518 | 387 | 651 |
